# An excerpt weighted towards active compounds, which were near 1.5% of everything screened.
# 697 NFkB inh: lowers PMA/ionomycin-induced NF-kB signal in 697 B cells. 697 B-cell NF-kB luciferase reporter, 16 h. inhibition, % at 4 µM. AID 435022. 330,000 tested, 0.33% active; in the data active = inhibition above about 35%
# NR2E3 ag-1: activates human photoreceptor nuclear receptor NR2E3; Q9Y5X4; GST-NR2E3/biotin-RetCOR TR-FRET, 1536-well; inhibition of corepressor binding, % at 4.78 µM; 320,000 tested, 0.12% active;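 active = percent inhibition above the cutoff of mean plus 3 SD of all tested compounds, set per screening campaign, cut at about 20% in these data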
#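 Test system – NR2E3–RetCOR corepressor complex · Quantity – NR2E3 fusion 1.35 nM · Buffer or medium – Tris pH 7.5 · Incubation – Compound–protein incubation for 5 h at 4 °C · Technique – TR-FRET, Eu(K)-anti-GST donor, streptavidin-D2 acceptor, ex 340, em 617/671 nm · Evaluation – percent inhibition of 671/617 nm emission ratio versus biotin and DMSO controls · Plate – 1536-well format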
# Jurkat NFkB inh: lowers PMA/ionomycin-induced NF-kB signal in Jurkat cells; PMA/ionomycin-induced NF-kB luciferase reporter, luminescence; inhibition, % at 4 µM; 330,000 tested, 0.53% active; AID 435003; in the data active = inhibition above about 50%
# GalR3 antag: antagonists of human GalR3. 360,000 tested, 0.44% active. HEK293 GalR3-CNG cAMP membrane potential fluorescence; galR3 body fused to GalR1 C-terminus. inhibition, % at 3 µM;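 active = inhibition above the screen-wide average plus 3 SD, cut at about 13% in these data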;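 note: forskolin and galanin both at EC90 stimulate the cells; cAMP rise reported by CNG channel membrane potential dye signal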
# Target sequence (O60755 1-299 limits assumed): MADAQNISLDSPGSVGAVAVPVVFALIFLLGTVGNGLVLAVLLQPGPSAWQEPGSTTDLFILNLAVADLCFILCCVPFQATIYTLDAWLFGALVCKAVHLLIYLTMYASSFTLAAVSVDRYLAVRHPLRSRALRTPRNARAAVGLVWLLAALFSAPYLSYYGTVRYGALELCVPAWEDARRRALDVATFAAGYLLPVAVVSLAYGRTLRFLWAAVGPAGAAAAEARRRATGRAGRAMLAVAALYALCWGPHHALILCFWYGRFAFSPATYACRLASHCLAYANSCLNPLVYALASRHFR
# NR2E3 ag-2: agonists of human NR2E3 nuclear receptor | 360,000 tested, 0.35% active | Q9Y5X4 | CHO-S Gal4-NCOR/VP16-NR2E3 two-hybrid, luciferase | AID 602229 | inhibition of corepressor binding, % at 3.98 µM;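 active = inhibition above the mean of all tested compounds plus 3 SD, cut at about 70% in these data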;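 note: higher means lower luciferase signal from less NR2E3 corepressor binding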
# JMJD2C inh: human JMJD2C demethylase inhibition. Q9H3R0. GST-JMJD2C(1-420) H3K9me3 demethylation, DELFIA europium. inhibition, % at 2.35 µM. 330,000 tested, 0.069% active;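 active = more than half of a compound's replicate wells show inhibition beyond 50%, single wells judged on their own value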;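 note: signal counts dimethyl H3K9 product captured on neutravidin plate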
# NR2E3 ag confirm: NR2E3 agonism confirmed in two-hybrid assay | CHO-S mammalian two-hybrid NR2E3-NCOR, luciferase luminescence | 2,300 tested, 51% active | inhibition, % at 3.98 µM | AID 624378 | shares compounds with NR2E3 ag-2;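 active = average inhibition above a cutoff equal to the mean inhibition of all tested compounds plus one SD, cut at about 70% in these data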
# GAL4-VP16 luc: GAL4-VP16 reporter inhibition in NR2E3 agonist counterscreen; shares compounds with NR2E3 ag-2; CHO-S GAL4-VP16 luciferase reporter, luminescence; inhibition, % at 3.98 µM; 2,300 tested, 29% active;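 active = mean inhibition above a cutoff equal to the average over all tested compounds plus one standard deviation, cut at about 70% in these data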;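 note: luciferase from a UAS reporter driven by GAL4-VP16 transactivation; higher means less reporter light so more repression of VP16 activity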
# A number is an active result; – = inactive; · = not tested or not shown.
SMILES,697 NFkB inh,NR2E3 ag-1,Jurkat NFkB inh,GalR3 antag,NR2E3 ag-2,JMJD2C inh,NR2E3 ag confirm,GAL4-VP16 luc
Cc1ccc(NC(=S)N2CCC(N(C)CC3CCCO3)CC2)cc1 (configuration not stated),–,–,–,–,–,–,·,·
CCCCC1=CC2=C(c3ccco3)C(=O)C(C)(OC(=O)c3ccc(OC)cc3)C(=O)C2=CN1Cc1ccccc1 (configuration not stated),–,–,–,–,–,–,·,·
CCCCNC(=O)c1cc2c(=O)n(CC)c3ccccc3c2s1,–,–,–,–,–,–,·,·
Cc1ccc(S(=O)(=O)N2C[C@H]3N(C(=O)OC(C)C)N(C(=O)OC(C)C)C[C@H](OC(=O)NCC4CCCCC4)[C@@]3(O)C2)cc1,·,·,·,·,–,·,70.5,–
Nc1c(C(=O)Nc2ccc(Cl)c(C(=O)O)c2)sc2nc3c(cc12)CCCC3,–,–,–,–,–,–,·,·
O=C(Nc1ccc(N2CCOCC2)c(Cl)c1)c1c(F)c(F)c(F)c(F)c1F,–,–,–,–,–,–,·,·
O=C(NCCN1CCOCC1)c1cc(-c2ccc(Br)cc2)on1,–,–,–,–,–,–,·,·
O=C(Nc1ccc(N2CCN(C(=O)c3ccco3)CC2)cc1)c1ccc2c(c1)OCO2,–,–,–,–,–,–,–,–
CCOC(=O)C(=O)NNc1ccc(Cl)cc1,–,–,–,–,–,–,–,–
CCCC(=O)Nc1ccc(C(=O)COC(=O)c2cc(C)oc2C)cc1,–,–,–,–,–,–,·,·
COc1ccc2cc(-c3cccnc3)ncc2c1,–,–,–,–,–,–,·,·
C[C@@H]1CN([C@@H](C)CO)C(=O)CCCn2nncc2CO[C@H]1CN(C)C(=O)Nc1ccc(F)cc1,·,·,·,–,–,·,·,·
O=C(C1=C(c2ccccc2)C(=O)c2ccccc2C1=O)c1ccccc1,·,·,·,–,78,–,99,93
CCOC(=O)C1CCCN(C(=O)c2ccc3ccccc3c2)CC1 (configuration not stated),·,·,·,–,–,·,·,·
COC1=C(OC)C(=O)C(Sc2ccc3ccccc3c2)=CC1=O,·,·,·,–,84,·,94,–
Cc1ccc(S(=O)(=O)c2nc(S(C)(=O)=O)sc2N2CCC3(CC2)OCCO3)cc1,–,–,–,–,–,–,·,·
CSc1ccccc1Nc1ncnc(N)n1,–,–,–,–,–,–,·,·
Cc1ccc(OCCOC(=O)c2cc(S(=O)(=O)N3CCCCC3)ccc2N2CCOCC2)cc1,–,–,–,–,–,–,71.5,–
CCOC(=O)Cc1c(C)nc2c(-c3cccc(Br)c3)c[nH]n2c1=O,–,–,–,–,–,–,–,–
Clc1ccc2[nH]c(-c3ccccc3)cc2c1,–,–,–,–,–,–,·,·
Cc1ccc(S(=O)(=O)N(CC(=O)Nc2ccccc2C(=O)O)c2cccc(Cl)c2C)cc1,–,–,–,–,90,–,98,–
COc1ccc(NC(=O)Cn2cc(C(C)=O)c3ccccc32)cc1,–,–,–,–,–,–,–,–
Cc1ccc(Nc2ccccc2)cc1,–,–,–,–,–,–,·,·
Cc1ccc(NS(=O)(=O)c2ccc(-n3cccn3)cc2)cc1F,–,–,–,–,–,–,–,–
CC(C(=O)N1CCN(c2ccc(Cl)cc2)CC1)c1ncc(C(F)(F)F)cc1Cl (configuration not stated),–,–,–,–,81,–,76,–
SMILES,697 NFkB inh,NR2E3 ag-1,Jurkat NFkB inh,GalR3 antag,NR2E3 ag-2,JMJD2C inh,NR2E3 ag confirm,GAL4-VP16 luc
COc1cccc(CNc2ncnc3cc(Cl)ccc23)c1,·,·,·,–,–,–,84,–
COc1cccc(Cn2nnc(C(=O)Nc3cc(C)ccc3OC)c2N)c1,–,–,–,·,–,–,–,–
C=CCOC(=O)c1[nH]c2c(c1C)C(=O)CC(c1cc(OC)c(OC)c(OC)c1)C2 (configuration not stated),–,–,–,·,–,–,73,–
O=C(Cc1ccc(S(=O)(=O)N2CCOCC2)s1)N1CCN(c2cccc(C(F)(F)F)c2)CC1,–,–,–,·,71.8,–,80.6,–
Cc1cc(O)c(S(=O)(=O)c2ccccc2)c(C)c1NS(=O)(=O)c1ccccc1,–,–,–,–,–,–,·,·
C=CCn1c(/N=C/c2ccc(N(C)C)cc2)nc2ccccc21,–,–,–,–,–,–,·,·
Cc1cccc(N2CCN(S(=O)(=O)c3ccc4c(c3)CC(C)N4C(=O)C3CC3)CC2)c1C (configuration not stated),–,–,–,–,–,–,–,–
COc1cc2c(cc1OC)CN(C(=O)C1CCCN1S(=O)(=O)c1ccc(F)cc1)CC2 (configuration not stated),–,–,–,–,–,–,·,·
O=C(O)c1ccc(Cl)c(NC(=O)C2CCCN2S(=O)(=O)c2cccc3nsnc23)c1 (configuration not stated),–,–,–,–,–,–,·,·
CC(=O)N1CCCc2cc(S(=O)(=O)N3CCCC(C(=O)N4CCN(c5cc(C)ccc5C)CC4)C3)ccc21 (configuration not stated),–,–,–,–,98,–,91,79
Cc1sc2ncnc(N3CCN(S(=O)(=O)c4ccc(F)cc4)CC3)c2c1C,–,–,–,–,78.0,–,79.9,74.2
COc1ccc(OC)c(NC(=O)c2nnn(Cc3ccccc3C)c2N)c1,–,–,–,–,–,–,80,–
CC(C(=O)Nc1ccccc1)c1ccc(-c2ccccc2)c(F)c1 (configuration not stated),–,–,–,·,73.7,–,–,–
O=C1C(Nc2ccc(O)cc2)=C/C(=N/S(=O)(=O)c2cccs2)c2ccccc21,·,·,·,–,103,–,100,99
CC(=O)N1c2ccc(S(=O)(=O)N3CCC(C(=O)N4CCN(c5cc(Cl)ccc5C)CC4)CC3)cc2CC1C (configuration not stated),–,–,–,–,87,–,90,78
Cc1cccc(N2CCN(C(=O)c3ccc(N4CCCC4=O)cc3)CC2C)c1 (configuration not stated),–,–,–,–,–,–,·,·
CN(CCCC(=O)O)c1ccc(N=Nc2ccc([N+](=O)[O-])cc2)cc1,–,–,–,–,–,–,·,·
COCCN(C(=O)CCC(=O)Nc1cccnc1)C(C(=O)NC1CCCCC1)c1ccccc1 (configuration not stated),–,–,–,–,–,–,·,·
